Results from PMC7004556 (Cancer Science, 2020).
“Also recorded” adds a separate entry of the source. Marks after values point to notes of the source that are not given here.

Columns and labels:
FGFR pathway [1] = settings: cited from earlier work
advanced gastric cancer = advanced gastric cancer with FGFR2 polysomy or gene amplification; cited from earlier work
advanced solid tumors [2] = settings: Japanese patients with advanced solid tumors, duration ≥4 weeks; cited from earlier work
[3] = test system: patients with advanced solid tumors; experiment: Phase I dose escalation: safety and tolerability; type: in vivo, human
Summary of the method: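 Patients received a single 1 mg oral dose on cycle 0 day 1, then a washout on days 2-7. Oral once-daily dosing followed in 28-day cycles from day 8-10. Doses were escalated by mTPI design (target DLT rate 25% ± 5%). DLTs were assessed over cycles 0-1 against predefined haematological, non-haematological, calcification and hyperphosphataemia criteria. AEs were coded by MedDRA v20.1 and graded by CTCAE v4.03.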

Phase I pharmacokinetics = type: in vivo, human; settings: for AUC(0‐t) / C avg / C max / C min / T max / AUC(0‐inf) / CL/F / T 1/2 / Vz/F: oral; for T max: median (range)
Summary of the method: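 Plasma was sampled predose in all cycles and after dosing up to cycle 3. Plasma (100 µL) plus IS and 5 mmol/L ammonium hydrogen carbonate underwent solid-phase extraction, with methanol/formic acid elution. Drug in plasma and urine was quantified by LC-MS/MS: ODS column at 40°C, isocratic 40:60 water/acetonitrile-water with 15 mmol/L ammonium hydrogen carbonate, 0.25 mL/minute, positive-mode MRM. Parameters came from non-compartmental analysis.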

FGFR pathway [4] = experiment: Pharmacodynamic markers of FGFR pathway inhibition; type: in vivo, human; settings: QD
Summary of the method: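 Blood was drawn before dosing in cycles 0, 1 and later odd cycles, and after the cycle 0 dose on days 1-4. FGF23 was measured by solid-phase sandwich ELISA (mouse anti-human FGF23 capture, peroxidase-conjugated mouse anti-human FGF23 detection, colorimetric). 1,25-(OH)2-vitamin D was measured by double-antibody RIA (sheep antibody 16-18 h, 125I tracer, cellulose-conjugated donkey anti-sheep IgG, γ-counting). Serum phosphate was also tracked.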

advanced solid tumors [5] = experiment: Antitumor activity by RECIST v1.1 in phase I; type: in vivo, human
Summary of the method: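 Tumours assessed by CT and/or MRI per RECIST v1.1 at screening, every 8 weeks from cycle 1 day 1, and at discontinuation. Oral once-daily dosing ran in 28-day cycles. Best overall response was scored in patients with ≥1 RECIST target lesion. The efficacy set covered treated patients with a baseline and ≥1 post-baseline assessment.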

FGFR = settings: SNU‐16 cells, dose‐dependent; cited from earlier work
[6] = test system: tumors harboring FGFR abnormalities; settings: mice with tumors metastasized to the lung; cited from earlier work
patients = settings: phase I study, only at the highest dose investigated (12 mg); cited from earlier work
[7] = repeated dose QD, 30 mg (n = 2), mean
[8] = repeated dose QD, 60 mg (n = 2), mean
[9] = repeated dose QD, 100 mg (n = 3), mean ± SD
[10] = repeated dose QD, 140 mg (n = 3), mean ± SD
[11] = repeated dose QD, 180 mg (n = 3), mean ± SD
[12] = single dose, 30 mg (n = 2), mean
[13] = single dose, 60 mg (n = 3), mean ± SD
[14] = single dose, 100 mg (n = 3), mean ± SD
[15] = single dose, 140 mg (n = 3), mean ± SD
[16] = single dose, 180 mg (n = 3), mean ± SD

## AZD4547
FGFR pathway [1]
  Serum phosphate: increase
Advanced gastric cancer
  Effect on progression‐free survival compared with paclitaxel: no significant effect
Advanced solid tumors [2]
  Best response: stable disease

## CNC(=O)n1ccc2cc(Oc3ccnc(NC(=O)c4ccc(C5CCN(CCO)CC5)cc4)c3)c(OCCOC)cc21 [E7090]
[3]; 1 mg QD to 140 mg QD, cycle 0‐cycle 1
  Dose‐limiting toxicity (DLT): No DLT was observed; also recorded: no DLT were reported
[3]; 60 mg (n = 3), any grade
  ALT increased, treatment‐related TEAE: 1 (33.3) n (%)
  Anemia, treatment‐related TEAE: 1 (33.3) n (%)
  Blood creatinine increased, treatment‐related TEAE: 2 (66.7) n (%)
  Diarrhea, treatment‐related TEAE: 2 (66.7) n (%)
  Lipase increased, treatment‐related TEAE: 1 (33.3) n (%)
  Nausea, treatment‐related TEAE: 1 (33.3) n (%)
  PPE syndrome, treatment‐related TEAE: 1 (33.3) n (%)
  Vomiting, treatment‐related TEAE: 1 (33.3) n (%)
[3]; 100 mg (n = 3), any grade
  Anemia, treatment‐related TEAE: 1 (33.3) n (%)
  Blood ALP increased, treatment‐related TEAE: 1 (33.3) n (%)
  Blood creatinine increased, treatment‐related TEAE: 1 (33.3) n (%)
  Hyperphosphatemia, treatment‐related TEAE: 3 (100.0) n (%)
  Lipase increased, treatment‐related TEAE: 1 (33.3) n (%)
  Nausea, treatment‐related TEAE: 1 (33.3) n (%)
  Retinal detachment, treatment‐related TEAE: 2 (66.7) n (%)
[3]; 140 mg (n = 3), any grade
  ALT increased, treatment‐related TEAE: 3 (100.0) n (%)
  AST increased, treatment‐related TEAE: 2 (66.7) n (%)
  Anemia, treatment‐related TEAE: 1 (33.3) n (%)
  Blood ALP increased, treatment‐related TEAE: 2 (66.7) n (%)
  Blood creatinine increased, treatment‐related TEAE: 3 (100.0) n (%)
  Diarrhea, treatment‐related TEAE: 1 (33.3) n (%)
  Dysgeusia, treatment‐related TEAE: 2 (66.7) n (%)
  Hyperphosphatemia, treatment‐related TEAE: 3 (100.0) n (%)
  Lipase increased, treatment‐related TEAE: 1 (33.3) n (%)
  Nausea, treatment‐related TEAE: 1 (33.3) n (%)
  PPE syndrome, treatment‐related TEAE: 1 (33.3) n (%)
  Retinal detachment, treatment‐related TEAE: 1 (33.3) n (%)
  Vomiting, treatment‐related TEAE: 1 (33.3) n (%)
[3]; 180 mg (n = 3), any grade
  ALT increased, treatment‐related TEAE: 2 (66.7) n (%)
  AST increased, treatment‐related TEAE: 2 (66.7) n (%)
  Blood creatinine increased, treatment‐related TEAE: 1 (33.3) n (%)
  Diarrhea, treatment‐related TEAE: 3 (100.0) n (%)
  Dysgeusia, treatment‐related TEAE: 1 (33.3) n (%)
  Hyperphosphatemia, treatment‐related TEAE: 3 (100.0) n (%)
  Lipase increased, treatment‐related TEAE: 1 (33.3) n (%)
  Nausea, treatment‐related TEAE: 1 (33.3) n (%)
  PPE syndrome, treatment‐related TEAE: 2 (66.7) n (%)
  Vomiting, treatment‐related TEAE: 1 (33.3) n (%)
[3]; 180 mg (n = 3), ≥Grade 3
  ALT increased, treatment‐related TEAE: 2 (66.7) n (%)
  AST increased, treatment‐related TEAE: 1 (33.3) n (%)
  Vomiting, treatment‐related TEAE: 1 (33.3) n (%)
[3]; 1‐30 mg (n = 12), any grade
  Blood creatinine increased, treatment‐related TEAE: 2 (16.7) n (%)
  Lipase increased, treatment‐related TEAE: 1 (8.3) n (%)
  Nausea, treatment‐related TEAE: 1 (8.3) n (%)
[3]; QD
  Recommended dose for Part 2 (expansion part): 140 mg
[3]; Total (N = 24), any grade
  ALT increased, treatment‐related TEAE: 6 (25.0) n (%)
  AST increased, treatment‐related TEAE: 4 (16.7) n (%)
  Anemia, treatment‐related TEAE: 3 (12.5) n (%)
  Blood ALP increased, treatment‐related TEAE: 3 (12.5) n (%)
  Blood creatinine increased, treatment‐related TEAE: 9 (37.5) n (%)
  Diarrhea, treatment‐related TEAE: 6 (25.0) n (%)
  Dysgeusia, treatment‐related TEAE: 3 (12.5) n (%)
  Hyperphosphatemia, treatment‐related TEAE: 9 (37.5) n (%)
  Lipase increased, treatment‐related TEAE: 5 (20.8) n (%)
  Nausea, treatment‐related TEAE: 5 (20.8) n (%)
  PPE syndrome, treatment‐related TEAE: 4 (16.7) n (%)
  Retinal detachment, treatment‐related TEAE: 3 (12.5) n (%)
  Vomiting, treatment‐related TEAE: 3 (12.5) n (%)
[3]; Total (N = 24), ≥Grade 3
  ALT increased, treatment‐related TEAE: 2 (8.3) n (%)
  AST increased, treatment‐related TEAE: 1 (4.2) n (%)
  Vomiting, treatment‐related TEAE: 1 (4.2) n (%)
[3]; daily oral dose of 1‐180 mg
  Maximum tolerated dose (MTD): not reached
[3]; in vivo
  Drug‐related deaths: No drug‐related deaths were reported
  Number of AE of hyperphosphatemia: nine
  Number of AE of retinal detachment: three
  SAE considered related to the study drug: None
  TEAE leading to discontinuation of the study drug: no TEAE led to discontinuation
  TEAE leading to dose reduction: PPE syndrome: 2 n
  TEAE leading to dose reduction: increased ALT: 2 n
  TEAE leading to dose reduction: increased AST: 1 n
  TEAE‐related dose interruption: anorexia: 2 n
  TEAE‐related dose interruption: decreased neutrophil count: 1 n
  TEAE‐related dose interruption: nasopharyngitis: 1 n
  TEAE‐related dose interruption: nausea: 3 n
  TEAE‐related dose interruption: vomiting: 2 n
[3]; of 24 patients treated
  Number of patients with SAE: three
Phase I pharmacokinetics; 1‐16‐mg cohorts
  Plasma concentrations at 72 hours after dosing: below the limit of quantification
Phase I pharmacokinetics; [7]
  AUC(0‐t): 162 ng·h/mL
  C avg: 7 ng/mL
  C max: 13 ng/mL
  C min: 5 ng/mL
Phase I pharmacokinetics; repeated dose QD, 30 mg (n = 2)
  T max: 4 (3‐5) h
Phase I pharmacokinetics; [8]
  AUC(0‐t): 507 ^a h × ng/mL
  C avg: 21 ^a ng/mL
  C max: 51 ^a ng/mL
  C min: 11 ^a ng/mL
Phase I pharmacokinetics; repeated dose QD, 60 mg (n = 2)
  T max: 3 (2‐3) ^a h
Phase I pharmacokinetics; [9]
  AUC(0‐t): 1340 ± 437 ng·h/mL
  C avg: 56 ± 18 ng/mL
  C max: 116 ± 4 ng/mL
  C min: 22 ± 9 ng/mL
Phase I pharmacokinetics; repeated dose QD, 100 mg (n = 3)
  T max: 3 (2‐5) h
Phase I pharmacokinetics; [10]
  AUC(0‐t): 4700 ± 3380 ng·h/mL
  C avg: 196 ± 141 ng/mL
  C max: 372 ± 173 ng/mL
  C min: 117 ± 116 ng/mL
Phase I pharmacokinetics; repeated dose QD, 140 mg (n = 3)
  T max: 5 (3‐5) h
Phase I pharmacokinetics; [11]
  AUC(0‐t): 3860 ± 764 ng·h/mL
  C avg: 161 ± 32 ng/mL
  C max: 337 ± 60 ng/mL
  C min: 65 ± 19 ng/mL
Phase I pharmacokinetics; repeated dose QD, 180 mg (n = 3)
  T max: 5 (3‐5) h
Phase I pharmacokinetics; [12]
  AUC(0‐inf): 239 ng·h/mL
  AUC(0‐t): 222 ng·h/mL
  C max: 28 ng/mL
  CL/F: 127 L/h
  T 1/2: 23 h
  Vz/F: 4180 L
Phase I pharmacokinetics; single dose, 30 mg (n = 2)
  T max: 3 (1‐5) h
Phase I pharmacokinetics; [13]
  AUC(0‐inf): 554 ± 247 ng·h/mL
  AUC(0‐t): 533 ± 257 ng·h/mL
  C max: 39 ± 5 ng/mL
  CL/F: 121 ± 43 L/h
  T 1/2: 23 ± 8 h
  Vz/F: 3790 ± 1240 L
Phase I pharmacokinetics; single dose, 60 mg (n = 3)
  T max: 3 (3‐5) h
Phase I pharmacokinetics; [14]
  AUC(0‐inf): 1120 ± 479 ng·h/mL
  AUC(0‐t): 1080 ± 474 ng·h/mL
  C max: 86 ± 31 ng/mL
  CL/F: 103 ± 48 L/h
  T 1/2: 15 ± 2 h
  Vz/F: 2310 ± 1360 L
Phase I pharmacokinetics; single dose, 100 mg (n = 3)
  T max: 5 (3‐5) h
Phase I pharmacokinetics; [15]
  AUC(0‐inf): 4050 ± 3340 ng·h/mL
  AUC(0‐t): 3960 ± 3230 ng·h/mL
  C max: 227 ± 118 ng/mL
  CL/F: 59 ± 50 L/h
  T 1/2: 27 ± 12 h
  Vz/F: 1670 ± 617 L
Phase I pharmacokinetics; single dose, 140 mg (n = 3)
  T max: 5 (3‐5) h
Phase I pharmacokinetics; [16]
  AUC(0‐inf): 2610 ± 921 ng·h/mL
  AUC(0‐t): 2570 ± 933 ng·h/mL
  C max: 154 ± 38 ng/mL
  CL/F: 74 ± 22 L/h
  T 1/2: 24 ± 10 h
  Vz/F: 2550 ± 1550 L
Phase I pharmacokinetics; single dose, 180 mg (n = 3)
  T max: 2 (2‐5) h
Phase I pharmacokinetics; up to 180 mg
  C max and AUC(0‐ t ) versus dose: Dose‐dependent increases
FGFR pathway [4]
  Doses with sufficient FGFR pathway inhibition: ≥ 100 mg
Advanced solid tumors [5]; 30‐mg cohort
  Antitumor activity in cholangiocarcinoma with FGFR2 fusion: did not show potent antitumor activity
Advanced solid tumors [5]; 180‐mg cohort, gastric cancer with FGFR2 amplification, cycle 3 day 1, from 38 to 11 mm
  Reduction in diameter of the target lesion: 71%
FGFR
  Phosphorylation of downstream molecules including FRS2α, ERK1/2, and AKT: inhibited phosphorylation
[6]
  Survival effect: significantly prolonged survival effect

## COc1cc(OC)cc(N(CCNC(C)C)c2ccc3ncc(-c4cnn(C)c4)nc3c2)c1 [JNJ‐42756493]
FGFR pathway [1]; studies in solid tumors
  Phosphate and 1,25‐(OH)2‐vitamin D: increased
patients
  DLT observed: detachment of retinal pigment epithelium <grade 3 was the only DLT observed
